Reference: ChEMBL document CHEMBL1125611, “Synthesis and biological evaluation of a series of 1,1-dichloro-2,2,3-triarylcyclopropanes as pure antiestrogens” (1991)

Columns and labels:
[1] = species: Mus musculus; test: Ability to antagonize uterine weight gain in immature mice, at a dose of 30 ug; Activity is expressed as anti-uterotrophic % reduction; assay type: functional; parameters: scale not given: the % may be the effect or the level left
How it was run: (§1)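 Immature (17-19 days, 8-10 g) female Swiss-Webster mice, groups of six. Daily sc injections in the nape for 3 consecutive days. Estradiol in sesame oil (0.1 µg/mL, 0.1 mL; total 0.03 µg) plus 0.05 mL test compound in isopropyl myristate, given at separate sites. Vehicle and estradiol-only controls. Uteri cleaned, blotted and weighed 24 h after the last dose. % reduction of the estradiol-induced weight gain.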

[2] = species: Mus musculus; test: Ability to antagonize uterine weight gain in immature mice, at a dose of 750 ug; Activity is expressed as anti-uterotrophic % reduction; assay type: functional; parameters: scale not given: the % may be the effect or the level left; how it was run: as §1
[3] = species: Mus musculus; test: Ability to antagonize uterine weight gain in immature mice, at a dose of 150 ug; Activity is expressed as anti-uterotrophic % reduction; assay type: functional; parameters: scale not given: the % may be the effect or the level left; how it was run: as §1
[4] = target: T1, Estrogen receptor (Mus musculus) (UniProt O08537+P19785); test: Antagonism of estradiol induced uterine weight gain in immature mice at 10 ug; Activity is expressed as anti-uterotrophic % reduction; assay type: functional; parameters: scale not given: the % may be the effect or the level left; how it was run: as §1
[5] = target: T1, Estrogen receptor (Mus musculus); test: Antagonism of estradiol induced uterine weight gain in immature mice at 30 ug.; assay type: functional; parameters: scale not given: the % may be the effect or the level left; how it was run: as §1
[6] = target: Estrogen receptor (Homo sapiens) (UniProt Q92731+P03372); test: Antiproliferative activity against estrogen receptor positive MCF-7 human breast cancer cell line at 10e-9 M; assay type: functional, cell-based; conditions: MCF7
How it was run: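 MCF-7 cells in phenol-red-free RPMI 1640 with 5% calf serum, 2 mM L-glutamine and antibiotics, 37 °C, 5% CO2. Plated at 7.5 × 10⁴ cells/well, then allowed to attach for 2 days. Compound in 11:9 PEG 400–EtOH (final vehicle 0.1%) added on alternate days. Viable cells counted on day 4 by trypan blue exclusion, triplicate. % inhibition versus vehicle control.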

[7] = target: T1, Estrogen receptor (Mus musculus); test: Antagonism of estradiol induced uterine weight gain in immature mice at 4 ug; Activity is expressed as anti-uterotrophic % reduction; assay type: functional; parameters: scale not given: the % may be the effect or the level left; how it was run: as §1
[8] = target: T1, Estrogen receptor (Mus musculus); test: Antagonism of estradiol induced uterine weight gain in immature mice at 150 ug.(p<0.01); assay type: functional; parameters: scale not given: the % may be the effect or the level left; how it was run: as §1
[9] = target: Estrogen receptor (Rattus norvegicus) (UniProt P06211+Q62986); test: Relative binding affinity for estrogen receptor in rat uterine cytosol by displacement of [3H]-estradiol; conditions: Uterus
How it was run: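 Uterine cytosol from immature Sprague-Dawley rats (17-19 days) primed with estradiol (0.53 µg sc daily ×3). Competitive displacement of [3H]estradiol, with free ligand removed by dextran-coated charcoal. Parallel incubations with 4 × 10⁻⁶ diethylstilbestrol define nonspecific binding, which is subtracted. RBA relative to estradiol = 100%, by Bliss method, duplicates.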

[10] = target: T1, Estrogen receptor (Mus musculus); test: Antagonism of estradiol induced uterine weight gain in immature mice at 200 ug; Activity is expressed as anti-uterotrophic % reduction; assay type: functional; parameters: scale not given: the % may be the effect or the level left; how it was run: as §1
[11] = target: T1, Estrogen receptor (Mus musculus); test: Antagonism of estradiol induced uterine weight gain in immature mice at 400 ug; Activity is expressed as anti-uterotrophic % reduction; assay type: functional; parameters: scale not given: the % may be the effect or the level left; how it was run: as §1
[12] = target: T1, Estrogen receptor (Mus musculus); test: Antagonism of estradiol induced uterine weight gain in immature mice at 800 ug; Activity is expressed as anti-uterotrophic % reduction; assay type: functional; parameters: scale not given: the % may be the effect or the level left; how it was run: as §1
[13] = target: T1, Estrogen receptor (Mus musculus); test: Antagonism of estradiol induced uterine weight gain in immature mice at 750 ug; Activity is expressed as anti-uterotrophic % reduction; assay type: functional; parameters: scale not given: the % may be the effect or the level left; how it was run: as §1

T1 sequence (O08537 whole entry, looked up): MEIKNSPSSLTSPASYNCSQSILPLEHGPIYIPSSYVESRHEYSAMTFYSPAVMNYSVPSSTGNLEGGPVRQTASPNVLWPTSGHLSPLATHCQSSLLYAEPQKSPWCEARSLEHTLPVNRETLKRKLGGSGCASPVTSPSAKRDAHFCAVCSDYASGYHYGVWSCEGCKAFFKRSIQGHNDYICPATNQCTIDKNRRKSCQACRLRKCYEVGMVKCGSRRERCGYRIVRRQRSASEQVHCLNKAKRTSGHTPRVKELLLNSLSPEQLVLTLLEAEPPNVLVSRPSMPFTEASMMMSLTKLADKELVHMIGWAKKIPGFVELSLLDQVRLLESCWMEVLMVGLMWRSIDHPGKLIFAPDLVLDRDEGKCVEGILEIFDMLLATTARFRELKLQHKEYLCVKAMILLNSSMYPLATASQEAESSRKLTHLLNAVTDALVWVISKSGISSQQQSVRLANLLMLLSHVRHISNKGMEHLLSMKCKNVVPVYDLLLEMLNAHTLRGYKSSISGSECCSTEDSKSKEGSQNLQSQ
T1 sequence (P19785 whole entry, looked up): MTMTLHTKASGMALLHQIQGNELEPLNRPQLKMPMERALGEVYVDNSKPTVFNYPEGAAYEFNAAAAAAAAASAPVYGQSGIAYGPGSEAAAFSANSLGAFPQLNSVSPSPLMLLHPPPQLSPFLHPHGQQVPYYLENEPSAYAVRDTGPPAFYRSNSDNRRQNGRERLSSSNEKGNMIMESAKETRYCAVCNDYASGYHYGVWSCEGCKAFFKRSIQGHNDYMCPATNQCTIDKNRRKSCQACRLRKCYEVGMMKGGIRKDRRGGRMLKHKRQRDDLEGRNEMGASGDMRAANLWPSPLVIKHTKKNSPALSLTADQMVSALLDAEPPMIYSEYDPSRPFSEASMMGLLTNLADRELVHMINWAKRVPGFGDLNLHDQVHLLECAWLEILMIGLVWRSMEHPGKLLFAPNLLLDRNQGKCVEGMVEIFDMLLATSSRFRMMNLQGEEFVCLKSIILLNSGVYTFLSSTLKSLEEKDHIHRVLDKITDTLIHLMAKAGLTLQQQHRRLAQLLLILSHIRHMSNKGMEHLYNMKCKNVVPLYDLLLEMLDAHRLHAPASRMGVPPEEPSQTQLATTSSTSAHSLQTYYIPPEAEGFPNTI

Compound	Activity [1] [%]	Activity [2] [%]	Activity [3] [%]	also measured
COc1ccc(C2(c3ccc(O)cc3)C(c3ccccc3)C2(Cl)Cl)cc1 (stereo in doubt; 6b)	15	41	-7	
COc1ccc(C2C(Cl)(Cl)C2(c2ccc(OC)cc2)c2ccc(OCc3ccccc3)cc2)cc1 (configuration not stated)		2	49	Activity [4]: 2%; Activity [5]: 15%
Oc1ccc(C2(c3ccccc3)C(c3ccccc3)C2(Cl)Cl)cc1 (configuration not stated)	23	25	12	
COc1ccc(C2C(Cl)=C(c3ccc(OCc4ccccc4)cc3)c3ccc(OC)cc32)cc1 (configuration not stated)	14	0	4	
CN(C)CCOc1ccc(C2(c3ccccc3)C(c3ccccc3)C2(Cl)Cl)cc1 (configuration not stated)	37	18	30	Activity [4]: 10%; inhibition [6]: 12.4%; Activity [7]: -6%
CC/C(=C(\c1ccccc1)c1ccc(OCCN(C)C)cc1)c1ccccc1 [TAMOXIFEN]	4	-12	0	
COc1ccc(C2(c3ccc(OCCN(C)C)cc3)C(c3ccccc3)C2(Cl)Cl)cc1 (configuration not stated)	33	53	42	Activity [4]: 6%; Activity [7]: -10%
COc1ccc(C2=C(Cl)C(c3ccc(OC)cc3)c3cc(OC)ccc32)cc1 (configuration not stated)	27	28	-6	
COc1ccc(C2(c3ccccc3)C(c3ccccc3)C2(Cl)Cl)cc1 (configuration not stated)	22	33	49	inhibition [6]: 6.1%
COc1ccc(C2(c3ccc(OCc4ccccc4)cc3)C(c3ccccc3)C2(Cl)Cl)cc1 (configuration not stated)	37	22		Activity [8]: 47%; inhibition [6]: 31.3%
ClC1(Cl)C(c2ccccc2)C1(c1ccccc1)c1ccccc1 (configuration not stated)	11	13	3	RBA [9]: 0.1%
COc1ccc(C2(c3ccc(O)cc3)C(c3ccccc3)C2(Cl)Cl)cc1 (stereo in doubt; 6c)	28	22	18	
ClC1(Cl)C(c2ccccc2)C1c1ccccc1 (configuration not stated)				Activity [10]: 28%; Activity [11]: 42%; Activity [12]: 58%
COc1ccc(C2C(Cl)(Cl)C2(c2ccc(O)cc2)c2ccc(OC)cc2)cc1 (configuration not stated)	19	26	10	
COc1ccc(C2C(Cl)=C(c3ccc(O)cc3)c3ccc(OC)cc32)cc1 (configuration not stated)	3	12	14	
CCN(CC)CCOc1ccc(C(O)(Cc2ccc(OC)cc2)c2ccccc2)cc1 (configuration not stated)	1		30	Activity [13]: 82%
